Assay results published in ChEMBL document CHEMBL4480389, “Chemoenzymatically synthesized ganglioside GM3 analogues with inhibitory effects on tumor cell growth and migration” (Eur J Med Chem, 2019).
The source made the active and inactive calls. The rule behind the calls is not given here.

Assays:
HCCLM3 = test: Antimigratory activity against human HCCLM3 cells at 50 uM after 48 hrs by wound healing assay; format: functional, cell-based
Procedure, shortened: (§1)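 Near-confluent monolayers (1.5×10^5 cells per well, RPMI-1640 with 10% FBS) were scratched with a pipette tip and washed twice with serum-free medium. They were then exposed for 48 h to analogue in fresh FBS-containing medium, with DMSO medium as control. Wounds were photographed, and migration was expressed as % of 0 h (wound width at endpoint/width at 0 h). Done in triplicate.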

K562 = test: Antiproliferative activity against human K562 cells after 48 hrs by MTT assay; format: functional, cell-based; details: K562, 48 h
Procedure, shortened: (§2)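 Cells were seeded at 8×10^3 per well in RPMI-1640 with 10% heat-inactivated FBS. They were treated for 48 h at 37 °C, 5% CO2 with 20, 200, 400 or 1000 μM analogue, or DMSO vehicle. MTT (5 mg/mL solution) was added for 4 h, and absorbance was read at 570 nm. Viability was taken relative to vehicle control, as means ± SD of three independent experiments.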

HCT-116 = test: Antiproliferative activity against human HCT116 cells after 48 hrs by MTT assay; format: functional, cell-based; details: HCT-116, 48 h; procedure, shortened: as §2
B16 = test: Antimigratory activity against mouse B16 cells at 6.25 to 12.5 uM after 48 hrs by wound healing assay; format: functional, cell-based; procedure, shortened: as §1
B16-F10 = test: Antimigratory activity against mouse B16F10 cells at 6.25 to 12.5 uM after 12 hrs by wound healing assay

IC50 (K562) [µM]	IC50 (HCT-116) [µM]	SMILES	Activity (HCCLM3)	Activity (B16)	Activity (B16-F10)
148	182	CCCCCCCCCCCCC/C=C/[C@@H](O)[C@@H](N)CO[C@H]1O[C@H](CO[C@]2(C(=O)O)C[C@H](O)[C@@H](NC(C)=O)[C@H]([C@H](O)[C@H](O)CO)O2)[C@@H](O)[C@H](O)[C@@H]1O	Active	Active	Active
160	64.2	CCCCCCCCCCCCC/C=C/[C@@H](O)[C@H](CO[C@H]1O[C@H](CO[C@]2(C(=O)O)C[C@H](O)[C@@H](NC(C)=O)[C@H]([C@H](O)[C@H](O)CO)O2)[C@@H](O)[C@H](O)[C@@H]1O)NC(=O)CCCCCCCCCCCCCCCCC	inactive	Active	Active
396	86.2	CCCCCCCCCCCCC/C=C/[C@@H](O)[C@H](CO[C@@H]1O[C@H](CO[C@]2(C(=O)O)C[C@H](O)[C@@H](NC(C)=O)[C@H]([C@H](O)[C@H](O)CO)O2)[C@H](O)[C@H](O)[C@H]1O)NC(=O)CCCCCCCCCCCCCCCCC	inactive	Active	Active
206	130	CCCCCCCCCCCCC/C=C/[C@@H](O)[C@@H](N)CO[C@@H]1O[C@H](CO[C@]2(C(=O)O)C[C@H](O)[C@@H](NC(C)=O)[C@H]([C@H](O)[C@H](O)CO)O2)[C@H](O)[C@H](O)[C@H]1O	Active	Active	Active
